Published values of several laboratories.
Protocols differ between the studies behind these lines.
Sialidase-2: Sialidase-2 (Homo sapiens, UniProt Q9Y3R4)
ACHE: Acetylcholinesterase (ACHE, Homo sapiens, UniProt P22303)
FABP4: Fatty acid-binding protein, adipocyte (FABP4, Homo sapiens, UniProt P15090)

Cc1cn([C@H]2[C@H]([C@H](O)[C@H](O)CO)OC(C(=O)O)=C[C@@H]2O)nn1  IC50 (Sialidase-2; enzyme activity, inhibitor): 80000 nM
O=c1cc(CSc2ccc(N=Cc3ccc(Br)cc3)cc2)occ1O  Ki (ACHE; enzyme activity, inhibitor): 907 nM
CC(=O)c1c(C)c2cnc(Nc3ccc(C4CCN(CCS(C)(=O)=O)CC4)cn3)nc2n(C2CCCC2)c1=O  IC50 (Cytochrome P450 2C8 (CYP2C8, Homo sapiens, UniProt P10632); enzyme activity, inhibitor; human, liver microsomes): > 10000 nM
CC(C)c1cc2c(c(O)c1O)[C@@]1(C(=O)O)CCCC(C)(C)[C@@H]1CC2  Ki (ACHE; enzyme activity, inhibitor): 0.58 nM
CCCCOP(=O)(O)C(C)=O  Ki (1-deoxy-D-xylulose-5-phosphate synthase (dxs, Escherichia coli, UniProt P77488); enzyme activity, inhibitor): 3000 nM
CC(C)(C)CN[C@H]1[C@H]([C@H](O)[C@H](O)CO)OC(C(=O)O)=C[C@@H]1O  IC50 (Sialidase-2; enzyme activity, inhibitor): 120000 nM
Cc1ccccc1C=Nc1ccc(SCc2cc(=O)c(O)co2)cc1  IC50 (ACHE; enzyme activity, inhibitor, Ellman): 5300 nM
O=C(O)C(F)(F)C(F)(F)C(F)(F)C(F)(F)C(F)(F)C(F)(F)C(F)(F)F  Ki (FABP4; ligand displacement, fluorescence): 1820 nM
CC(C)c1cc2c(c(O)c1O)[C@@]13CCCC(C)(C)[C@@H]1[C@H](OC3=O)[C@H]2O  Ki (ACHE; enzyme activity, inhibitor): 0.23 nM
CC1=C(CO)C(=O)O[C@@H]([C@@H](C)[C@H]2CC[C@H]3[C@@H]4C[C@H]5O[C@]56[C@@H](O)C=CC(=O)[C@]6(C)[C@H]4CC[C@]23C)C1  Kd (Importin subunit beta-1 (KPNB1, Homo sapiens, UniProt Q14974, C158A); binding, MST): 90400 nM
Cn1c(=O)n(CCCCN2CCC3(CC2)OCc2ccccc23)c2ccccc21  Ki (Transporter (Slc6a2, Rattus norvegicus, UniProt Q63380); ligand displacement, radioligand; cell membranes): 232 nM
Cc1c(-c2cccnc2)c2ccccc2n1CCCCC(=O)O  Kd (FABP4; ligand displacement, fluorescence): 3260 nM
O=C(O)C(F)(F)C(F)(F)C(F)(F)C(F)(F)C(F)(F)C(F)(F)C(F)(F)C(F)(F)C(F)(F)F  Ki (FABP4; ligand displacement, fluorescence): 1350 nM
